Measured values published in ChEMBL document CHEMBL4311941, “Development of Multifunctional Histone Deacetylase 6 Degraders with Potent Antimyeloma Activity” (J Med Chem, 2019).
pIC50: −log10 of the molar value. Active and inactive are the calls of the source. The rule behind the calls is not given here.

Tests used:
[1] = target: T1, Protein cereblon/Protein deacetylase HDAC6 (Homo sapiens, UniProt Q9UBN7+Q96SW2); experiment: Protac activity at CRBN/HDAC6 in human MM1S cells assessed as HDAC6 degradation measured after 6 hrs by ELISA relative to control; format: cell-based
Method in brief: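 In-cell ELISA: MM1S cells (5 × 10^4 per well) seeded overnight, treated 6 h (dosed as 5× medium; 0.1 nM–1 μM or 10/100 nM). Fixed in 8% formaldehyde/TBS, permeabilized with 0.1% Triton X, peroxidase quenched with 1% H2O2, blocked in 5% BSA. Anti-HDAC6 rabbit mAb (1:1000, 2 h) then HRP secondary; TMB read as OD450 − OD570. Background wells lacked primary antibody. Signal normalized to Janus Green and to DMSO wells, n = 3. DC50/Dmax from three-parameter fit.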

[2] = target: T2, Protein cereblon/Zinc finger protein Aiolos (Homo sapiens) (UniProt Q96SW2+Q9UKT9); experiment: Protac activity at CRBN/IKZF3 in human MM1S cells assessed as IKZF3 degradation at 100 nM measured after 4 hrs by Western blot analysis; format: cell-based
Method in brief: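 Time course in MM1S cells (1 × 10^6 cells per well, seeded overnight) under 100 nM degrader. Whole-cell RIPA lysates analysed by 7.5−12% SDS-PAGE and PVDF immunoblot. Primary antibody at 4 °C overnight, HRP secondary 1 h, ECL detection with densitometry.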

[3] = target: T1, Protein cereblon/Protein deacetylase HDAC6; experiment: Protac activity at CRBN/HDAC6 in human MM1S cells assessed as HDAC6 degradation at 100 nM measured after 1 to 4 hrs by Western blot analysis; format: cell-based
[4] = target: T1, Protein cereblon/Protein deacetylase HDAC6; experiment: Protac activity at CRBN/HDAC6 in human A431 cells assessed as HDAC6 degradation up to 3 uM incubated for 12 hrs by Western blot analysis; format: cell-based
[5] = target: T1, Protein cereblon/Protein deacetylase HDAC6; experiment: Protac activity at CRBN/HDAC6 in human RS4:11 cells assessed as HDAC6 degradation up to 10 uM incubated for 6 hrs by Western blot analysis; format: cell-based
[6] = target: Histone deacetylase 1 (Homo sapiens, UniProt Q13547); experiment: Inhibition of human N-terminal tagged human HDAC1 expressed in HEK293T/17 using Ac-Gly-Ala-[Ac-Lys]-AMC as substrate preincubated for 10 mins followed by substrate addition and measured after 15 mins by fluorescence assay
[7] = target: Histone deacetylase 4 (Homo sapiens, UniProt P56524); experiment: Inhibition of human N-terminal tagged human HDAC4 expressed in HEK293T/17 using Boc-[TFA-Lys]-AMC as substrate preincubated for 10 mins followed by substrate addition and measured after 60 mins by fluorescence assay
[8] = target: T3, Histone deacetylase 7 (Homo sapiens, UniProt Q8WUI4); experiment: Inhibition of human N-terminal tagged human HDAC7 expressed in HEK293T/17 using Boc-[TFA-Lys]-AMC as substrate preincubated for 10 mins followed by substrate addition and measured after 60 mins by fluorescence assay
T3 sequence (Q8WUI4 whole entry): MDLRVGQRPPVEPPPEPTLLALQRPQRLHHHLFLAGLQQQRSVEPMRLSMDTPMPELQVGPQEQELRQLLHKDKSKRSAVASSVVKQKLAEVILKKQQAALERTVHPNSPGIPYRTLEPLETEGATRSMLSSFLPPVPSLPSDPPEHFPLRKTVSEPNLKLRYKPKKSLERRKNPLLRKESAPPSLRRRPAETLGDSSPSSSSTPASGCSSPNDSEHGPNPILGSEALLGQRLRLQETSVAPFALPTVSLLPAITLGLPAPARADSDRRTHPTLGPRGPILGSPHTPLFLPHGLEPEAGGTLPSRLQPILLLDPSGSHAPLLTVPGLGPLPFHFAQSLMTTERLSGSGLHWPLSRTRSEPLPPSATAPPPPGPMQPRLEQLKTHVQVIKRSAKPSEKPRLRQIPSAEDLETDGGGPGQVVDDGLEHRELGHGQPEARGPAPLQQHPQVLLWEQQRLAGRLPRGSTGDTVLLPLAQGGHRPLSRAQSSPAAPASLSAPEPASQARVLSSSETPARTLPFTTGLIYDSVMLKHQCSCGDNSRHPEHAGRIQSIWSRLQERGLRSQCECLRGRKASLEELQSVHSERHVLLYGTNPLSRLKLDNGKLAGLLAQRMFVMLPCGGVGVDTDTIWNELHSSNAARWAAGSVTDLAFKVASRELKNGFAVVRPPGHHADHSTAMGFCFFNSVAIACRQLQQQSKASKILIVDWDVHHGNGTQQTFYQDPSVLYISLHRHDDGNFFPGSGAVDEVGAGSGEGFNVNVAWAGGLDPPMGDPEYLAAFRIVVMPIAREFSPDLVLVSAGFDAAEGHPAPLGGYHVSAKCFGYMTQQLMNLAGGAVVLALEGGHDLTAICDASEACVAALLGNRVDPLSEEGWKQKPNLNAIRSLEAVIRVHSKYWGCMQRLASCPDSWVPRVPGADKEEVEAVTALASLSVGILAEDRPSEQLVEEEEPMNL

[9] = target: T1, Protein cereblon/Protein deacetylase HDAC6; experiment: Protac activity at CRBN/HDAC6 in human MM1S cells assessed as HDAC6 degradation at 100 nM measured after 6 hrs in presence of E3 ligase ligand pomalidomide by Western blot analysis; format: cell-based
[10] = target: T1, Protein cereblon/Protein deacetylase HDAC6; experiment: Protac activity at CRBN/HDAC6 in human MM1S cells assessed as HDAC6 degradation at 100 nM measured after 6 hrs in presence of HDAC6 inhibitor Next-A by Western blot analysis; format: cell-based
[11] = target: Cereblon/Ikaros (Homo sapiens) (UniProt Q96SW2+Q13422); experiment: Protac activity at CRBN/IKZF1 in human MM1S cells assessed as IKZF1 degradation at 100 nM measured after 6 hrs in presence of HDAC6 inhibitor Next-A by Western blot analysis; format: cell-based
Method in brief: (§1)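 MM1S cells seeded at 1 × 10^6 per well overnight. Pretreated 1 h with pomalidomide, Next-A, MLN 4924 or DMSO, then given 100 nM degrader or DMSO for 6 h. Lysed in RIPA with protease inhibitors, 10−40 μg protein run on SDS-PAGE and transferred to PVDF. Blots probed for IKZF1/IKZF3, detected by ECL and quantified by densitometry.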

[12] = target: T2, Protein cereblon/Zinc finger protein Aiolos (Homo sapiens); experiment: Protac activity at CRBN/IKZF3 in human MM1S cells assessed as IKZF3 degradation at 100 nM measured after 6 hrs in presence of HDAC6 inhibitor Next-A by Western blot analysis; format: cell-based; method in brief: as §1
[13] = target: T2, Protein cereblon/Zinc finger protein Aiolos (Homo sapiens); experiment: Protac activity at CRBN/IKZF3 in human MM1S cells assessed as IKZF3 degradation at 100 nM measured after 6 hrs in presence of E3 ligase ligand pomalidomide by Western blot analysis; format: cell-based; method in brief: as §1
[14] = target: T2, Protein cereblon/Zinc finger protein Aiolos (Homo sapiens); experiment: Protac activity at CRBN/IKZF3 in human MM1S cells assessed as IKZF3 degradation at 100 nM measured after 6 hrs in presence of NAE inhibitor MLN 4924 by Western blot analysis; format: cell-based; method in brief: as §1
[15] = target: Protein cereblon/Histone deacetylase 4 (Homo sapiens) (UniProt P56524+Q96SW2); experiment: Protac activity at CRBN/HDAC4 in human MM1S cells assessed as HDAC4 degradation at 100 nM measured after 6 hrs in presence of proteasome inhibitor MG132 by Western blot analysis; format: cell-based
[16] = tested on: MM1.S; experiment: Induction of apoptosis in human MM1S cells assessed as cleavage of casapse3 measured after 48 hrs by Western blot analysis; format: functional, cell-based

T1 sequence (Q96SW2 whole entry, looked up): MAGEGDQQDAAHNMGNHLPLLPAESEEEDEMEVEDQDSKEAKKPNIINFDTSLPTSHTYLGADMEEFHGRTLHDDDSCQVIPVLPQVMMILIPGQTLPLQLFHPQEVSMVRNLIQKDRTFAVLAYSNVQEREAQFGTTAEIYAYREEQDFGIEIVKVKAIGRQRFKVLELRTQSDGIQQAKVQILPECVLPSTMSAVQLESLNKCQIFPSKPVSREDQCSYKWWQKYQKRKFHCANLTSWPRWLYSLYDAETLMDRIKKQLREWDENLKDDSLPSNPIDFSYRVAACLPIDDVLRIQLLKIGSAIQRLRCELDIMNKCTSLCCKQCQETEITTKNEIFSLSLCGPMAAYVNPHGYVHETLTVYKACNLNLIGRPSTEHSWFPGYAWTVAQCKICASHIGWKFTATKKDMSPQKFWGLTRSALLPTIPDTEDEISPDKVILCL
T1 sequence (Q9UBN7 whole entry, looked up): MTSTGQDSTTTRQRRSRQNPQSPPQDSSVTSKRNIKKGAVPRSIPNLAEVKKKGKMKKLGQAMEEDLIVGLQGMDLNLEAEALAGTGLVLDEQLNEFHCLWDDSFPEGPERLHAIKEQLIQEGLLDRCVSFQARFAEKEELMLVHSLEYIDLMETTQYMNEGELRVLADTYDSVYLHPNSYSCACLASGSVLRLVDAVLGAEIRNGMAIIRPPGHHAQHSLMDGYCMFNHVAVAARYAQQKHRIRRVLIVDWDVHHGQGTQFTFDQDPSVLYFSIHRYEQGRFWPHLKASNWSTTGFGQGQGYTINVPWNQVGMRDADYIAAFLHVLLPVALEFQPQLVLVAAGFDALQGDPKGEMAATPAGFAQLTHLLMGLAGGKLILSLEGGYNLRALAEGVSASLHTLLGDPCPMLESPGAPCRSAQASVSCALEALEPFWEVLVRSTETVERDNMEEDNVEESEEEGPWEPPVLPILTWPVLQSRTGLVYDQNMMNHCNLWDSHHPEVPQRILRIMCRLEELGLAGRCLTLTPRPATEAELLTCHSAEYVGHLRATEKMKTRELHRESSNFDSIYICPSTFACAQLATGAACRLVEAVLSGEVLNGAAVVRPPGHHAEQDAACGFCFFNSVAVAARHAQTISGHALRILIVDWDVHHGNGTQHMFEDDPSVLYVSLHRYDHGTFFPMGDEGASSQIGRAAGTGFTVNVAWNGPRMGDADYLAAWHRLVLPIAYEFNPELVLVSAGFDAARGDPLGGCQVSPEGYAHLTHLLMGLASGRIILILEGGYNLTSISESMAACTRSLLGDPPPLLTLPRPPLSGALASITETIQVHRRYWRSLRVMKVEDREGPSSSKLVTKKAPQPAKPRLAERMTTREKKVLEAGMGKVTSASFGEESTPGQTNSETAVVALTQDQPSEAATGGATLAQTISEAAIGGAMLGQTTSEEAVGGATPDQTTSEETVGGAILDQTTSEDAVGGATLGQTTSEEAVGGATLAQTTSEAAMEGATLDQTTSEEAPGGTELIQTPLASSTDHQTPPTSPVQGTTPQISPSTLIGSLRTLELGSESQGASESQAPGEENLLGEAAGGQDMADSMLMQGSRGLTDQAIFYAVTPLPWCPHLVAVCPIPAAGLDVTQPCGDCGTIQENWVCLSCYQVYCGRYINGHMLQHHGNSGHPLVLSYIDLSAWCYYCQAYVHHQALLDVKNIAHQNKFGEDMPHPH
T2 sequence (Q96SW2 whole entry, looked up): as the sequence (Q96SW2 whole entry, looked up) above
T2 sequence (Q9UKT9 whole entry, looked up): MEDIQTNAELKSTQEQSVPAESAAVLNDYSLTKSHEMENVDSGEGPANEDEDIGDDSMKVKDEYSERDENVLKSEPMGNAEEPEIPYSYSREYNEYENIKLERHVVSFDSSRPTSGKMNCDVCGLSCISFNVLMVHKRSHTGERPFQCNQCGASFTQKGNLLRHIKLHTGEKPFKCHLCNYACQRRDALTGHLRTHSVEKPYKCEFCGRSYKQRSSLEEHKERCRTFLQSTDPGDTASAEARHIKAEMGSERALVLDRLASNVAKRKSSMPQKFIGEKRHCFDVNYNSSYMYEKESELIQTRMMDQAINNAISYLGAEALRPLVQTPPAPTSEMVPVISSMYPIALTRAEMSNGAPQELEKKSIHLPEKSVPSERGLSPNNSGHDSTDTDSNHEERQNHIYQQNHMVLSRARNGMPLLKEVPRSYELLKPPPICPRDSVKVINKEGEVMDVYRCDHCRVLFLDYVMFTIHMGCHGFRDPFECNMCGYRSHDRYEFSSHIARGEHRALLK
Sequence of Histone deacetylase 1 (Q13547 whole entry): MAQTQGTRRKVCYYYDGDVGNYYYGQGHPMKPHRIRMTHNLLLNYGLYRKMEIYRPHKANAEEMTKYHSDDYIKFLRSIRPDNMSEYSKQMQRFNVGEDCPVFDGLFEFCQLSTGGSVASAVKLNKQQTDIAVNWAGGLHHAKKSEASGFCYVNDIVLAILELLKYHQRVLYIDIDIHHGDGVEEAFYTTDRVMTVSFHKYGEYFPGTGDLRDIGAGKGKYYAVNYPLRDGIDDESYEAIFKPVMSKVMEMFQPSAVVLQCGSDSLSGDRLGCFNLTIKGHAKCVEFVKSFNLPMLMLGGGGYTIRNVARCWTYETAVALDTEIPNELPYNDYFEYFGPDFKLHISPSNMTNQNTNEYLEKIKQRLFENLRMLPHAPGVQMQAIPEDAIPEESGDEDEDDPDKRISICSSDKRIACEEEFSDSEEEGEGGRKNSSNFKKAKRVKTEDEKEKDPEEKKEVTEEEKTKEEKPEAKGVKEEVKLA
Sequence of Histone deacetylase 4 (P56524 whole entry): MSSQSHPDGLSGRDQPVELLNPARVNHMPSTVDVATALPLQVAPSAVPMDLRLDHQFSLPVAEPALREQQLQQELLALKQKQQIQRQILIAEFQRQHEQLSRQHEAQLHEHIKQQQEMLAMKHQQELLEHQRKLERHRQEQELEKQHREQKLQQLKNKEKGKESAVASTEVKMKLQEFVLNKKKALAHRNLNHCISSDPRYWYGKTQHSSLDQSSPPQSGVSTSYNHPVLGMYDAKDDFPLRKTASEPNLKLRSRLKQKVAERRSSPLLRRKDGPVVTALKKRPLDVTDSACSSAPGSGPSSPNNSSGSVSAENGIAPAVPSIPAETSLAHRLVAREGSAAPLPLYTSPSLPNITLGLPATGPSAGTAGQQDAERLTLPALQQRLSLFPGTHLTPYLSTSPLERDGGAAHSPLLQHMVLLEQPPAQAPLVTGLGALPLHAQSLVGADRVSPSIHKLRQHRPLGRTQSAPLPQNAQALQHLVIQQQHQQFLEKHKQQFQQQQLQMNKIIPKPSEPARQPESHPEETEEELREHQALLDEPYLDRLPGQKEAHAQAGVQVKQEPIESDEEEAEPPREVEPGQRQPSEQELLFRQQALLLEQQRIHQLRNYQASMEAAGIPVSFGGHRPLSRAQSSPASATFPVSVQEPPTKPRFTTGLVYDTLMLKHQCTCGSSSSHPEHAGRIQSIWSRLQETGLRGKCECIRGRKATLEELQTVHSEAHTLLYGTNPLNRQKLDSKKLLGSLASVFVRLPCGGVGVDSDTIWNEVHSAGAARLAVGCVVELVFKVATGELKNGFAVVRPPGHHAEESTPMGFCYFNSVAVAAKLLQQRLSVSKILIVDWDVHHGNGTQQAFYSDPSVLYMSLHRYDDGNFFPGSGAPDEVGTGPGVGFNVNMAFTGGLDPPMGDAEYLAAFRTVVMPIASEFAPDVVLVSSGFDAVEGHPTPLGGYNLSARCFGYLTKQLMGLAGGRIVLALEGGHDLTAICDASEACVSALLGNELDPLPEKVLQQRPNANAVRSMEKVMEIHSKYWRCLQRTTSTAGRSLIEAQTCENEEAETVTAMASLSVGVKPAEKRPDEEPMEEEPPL
Sequence of Protein cereblon/Histone deacetylase 4 (Homo sapiens) (P56524 whole entry, looked up): as the sequence (P56524 whole entry) above
Sequence of Protein cereblon/Histone deacetylase 4 (Homo sapiens) (Q96SW2 whole entry, looked up): as the sequence (Q96SW2 whole entry, looked up) above

%max [1]: 86.3%
Activity [2]: Active
Activity [3]: Dose-dependent effect
Activity [4]: Active
Activity [5]: Active
pIC50 [6]: 4.52 to 6.52
pIC50 [7]: 4.52 to 6.52
pIC50 [8]: 4.52 to 6.52
Activity [9]: inactive
Activity [10]: inactive
Activity [11]: Active
Activity [12]: Active
Activity [13]: Active
Activity [14]: inactive
Activity [15]: inactive
SMILES: CCCCN(Cc1ccc(C(=O)NO)cc1)C(=O)Nc1ccc(OCCCCCn2cc(CNc3cccc4c3C(=O)N(C3CCC(=O)NC3=O)C4=O)nn2)cc1 (stereo unspecified)
Activity [16]: Dose-dependent effect
